From paper PMC8336959 (Science Advances, 2021)
Square brackets hold non-standard residues; d marks the D form. Ends that are not written are not given here. pY = N[C@@H](Cc1ccc(OP(=O)(O)O)cc1)C(=O)O

Tests used:
[1] = system: GRB2-KO HeLa cells reconstituted with ^K109RGRB2; test: Annexin V/PI staining assay, KO + K109R cells; format: cell-based, human; conditions: FACS, 50 μM olaparib for 72 hours, compared with GRB2-KO
[2] = Sulforhodamine B assay of olaparib-induced cytotoxicity, KO + GRB2 cells; format: cell-based; conditions: human, GRB2-KO HeLa cells reconstituted with WT GRB2
In short: (§1)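 HeLa cells kept in RPMI 1640 with 10% FBS at 10% CO2. Knockout made by CRISPR-Cas9 gRNA delivered by lentivirus, with puromycin or blasticidin selection; clones checked by Western blot and pooled. Stable reconstitution with wild-type or K109R Strep-tagged GRB2. Cytotoxicity of PARP inhibitor read by sulforhodamine B staining. IC50 taken from the concentration–response data.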

[3] = system: GRB2-KO HeLa cells; test: Annexin V/PI staining assay, GRB2-KO cells; format: cell-based, human; conditions: FACS, 50 μM olaparib for 72 hours, triplicate
In short: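 HeLa cells (GRB2-knockout and comparison lines) grown in RPMI 1640 with 10% FBS at 10% CO2. Cells treated 72 h with DMSO or 50 μM PARP inhibitor, then trypsinized, washed and resuspended in annexin-binding buffer. Labelled with annexin V–Alexa Fluor 647 plus PI for 15 min at room temperature in the dark. Annexin V- and PI-positive fractions scored by flow cytometry against the DMSO control. Triplicate.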

[4] = Sulforhodamine B assay of olaparib-induced cytotoxicity, KO + K109R cells; format: cell-based; conditions: human, GRB2-KO HeLa cells reconstituted with K109R mutant GRB2
In short: as §1

[5] = Sulforhodamine B assay of olaparib-induced cytotoxicity, control cells; format: cell-based; conditions: human, control (WT) HeLa cells
In short: as §1

[6] = system: control (WT) HeLa cells; test: Annexin V/PI staining assay, control cells; format: cell-based, human; conditions: FACS, 50 μM olaparib for 72 hours, triplicate
[7] = system: GRB2-KO HeLa cells; test: Sulforhodamine B assay of olaparib-induced cytotoxicity, GRB2-KO cells; format: cell-based, human; conditions: Sulforhodamine B assay, ratio of IC50 WT vs GRB2-KO
[8] = as above; format: cell-based, human; conditions: human, GRB2-KO HeLa cells
[9] = target: GRB2-SH2 domain (Homo sapiens, UniProt P62993); test: MST binding of synthetic peptides to Atto488-labeled GRB2-SH2 domain; conditions: synthetic peptide
Chain of GRB2-SH2 domain (P62993 60-152 limits assumed): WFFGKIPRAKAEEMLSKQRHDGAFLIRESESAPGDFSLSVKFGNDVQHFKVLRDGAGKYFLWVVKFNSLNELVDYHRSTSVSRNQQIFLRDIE

[10] = system: human MRE11 (residues 1 to 411); test: MST binding of Atto488-labeled GRB2; conditions: bacterially expressed purified proteins

## O=C(c1cc(Cc2n[nH]c(=O)c3ccccc23)ccc1F)N1CCN(C(=O)C2CC2)CC1 [olaparib]
[1]
  olaparib-induced apoptosis, in words: failed to rescue the phenotype
[2]
  IC50: 164 ± 47 µM
[3]
  olaparib-induced apoptosis, share of cells: 60%
[4]
  IC50: 20 ± 3 µM
[5]
  IC50: 124 ± 41 µM
[6]
  olaparib-induced apoptosis, share of cells: 20%
[7]
  sensitivity of GRB2-KO cells relative to WT control cells: seven
[8]
  IC50: 18 ± 2.9 µM

## PSGGKKATQA(pS)QEY [pS139 H2AX]
[9]
  binding to GRB2-SH2 domain in words: failed to produce a binding isotherm

## PSGGKKATQASQE(pY) [pY142 H2AX]
[9]
  binding to GRB2-SH2 domain in words: failed to produce a binding isotherm

## PWVN[pY]QDGNLN [WVNpYQDGNLN]
[9]
  binding to GRB2-SH2 domain in words: limited impact

## ^K109RGRB2: GRB2 lysine-109-to-arginine mutant, MRE11 nonbinding, generated by site-directed mutagenesis
[10]
  MRE11 binding in words: no binding
